Tests used:
[1] = target: CHK2 (Homo sapiens, UniProt O96017); experiment: Kinase profiling at 10 µmol/L; format: biochemical; conditions: read-out: activity remaining
Method in brief: (§1)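 Millipore profiling covered 50 human kinases. Test compound was tested at 10 µmol/L, with ATP at the Km of each enzyme. Readout was % kinase activity remaining.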

[2] = test system: U87MG human glioblastoma cells; experiment: Immunoblotting of AKT biomarkers and cell cycle proteins; format: cell-based
Method in brief: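 U87MG cells were exposed for 1 h to increasing test-compound concentrations, or to one fixed concentration sampled at intervals up to 48 h. Controls were DMSO and LY294002 (30 µM, 1 h). Phospho and total AKT, GSK3β, PRAS40, FOXO1/3a, S6RP, cyclin D1, p21 and p27 were immunoblotted (10% Tris-glycine gels, PVDF, overnight 4 °C primaries, ECL). GAPDH served as loading control.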

[3] = test system: PC3 and LNCaP prostate cancer cell lines, HCT116 colorectal cancer cells and MCF7 human breast cancer cells; format: cell-based; conditions: one hour exposure, 3 or 10 µM
Method in brief: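 PC3, LNCaP, HCT116 and MCF7 cells were exposed for 1 h to 3 or 10 µM test compound. Controls were DMSO and LY294002 (30 µM, 1 h). Lysates were run on 10% Tris-glycine gels, transferred to PVDF and blocked in 5% milk/Tris-NaCl-Tween. Primary antibodies were applied overnight at 4 °C, then HRP secondaries for 1 h, with ECL detection. GAPDH served as loading control.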

[4] = target: PKA (Homo sapiens, UniProt P17612); experiment: Kinase enzyme assay; format: biochemical; conditions: read-out: activity remaining
[5] = test system: panel of kinases representative of the human protein kinome; experiment: Kinase profiling at 10 µmol/L against panel of kinases; format: biochemical; conditions: ATP at Km
Method in brief: as §1

[6] = test system: PTEN-null U87MG human glioblastoma xenografts; experiment: Antitumor activity in human tumor xenograft; format: in vivo, mice; conditions: 25 mg/kg i.p. × 5 of 7 days
Method in brief: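 U87MG cells (2 × 10⁶) were injected s.c. into the right flank of 6–8-week-old female […] mice. Mice were randomized at ~100 mm³ mean tumor volume and given test compound i.p. or vehicle (10% DMSO, 5% Tween 20, 85% saline). Body weight and caliper tumor diameters were recorded three times weekly. Volume = 4/3π[(d1+d2)/4]³; tumors were excised and weighed at study end.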

[7] = test system: U87MG human glioblastoma xenografts; experiment: Pharmacodynamic AKT biomarker immunoblotting in tumor xenografts; format: in vivo, mice; conditions: 50 mg/kg i.p. × 4 days
Method in brief: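 Mice bearing s.c. U87MG xenografts received 50 mg/kg i.p. daily for 4 days. Tumors were harvested 2 and 6 h after the last dose; protein was measured by Bradford and tumors were immunoblotted. Each phosphoprotein/total protein ratio was normalized to GAPDH and expressed relative to vehicle controls (=1.0). Data are mean ± SE of 3–5 determinations.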

[8] = target: Rock-II (Homo sapiens, UniProt O75116); experiment: Kinase profiling at 10 µmol/L; format: biochemical; conditions: read-out: activity remaining
Method in brief: as §1

[9] = Pharmacokinetics after single dose of 25 mg/kg; format: in vivo, mice
Method in brief: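 Mice bearing HCT116 xenografts received a single 25 mg/kg dose i.v., i.p. or p.o. Plasma and tumor were sampled over time, 3–5 mice per time point. Drug was extracted with methanol and quantified by LC-MS on a Synergi-Polar RP column (0.1% formic acid/methanol gradient, 0.6 ml/min, 12 min). Data are mean ± SE.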

[10] = test system: U87MG human glioblastoma cells; experiment: 96-hour SRB antiproliferative assay; format: cell-based; conditions: U-87 MG, read-out: GI50 for growth inhibition (mean±SD)
Method in brief: (§2)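 Cells attached for 36 h before treatment so they were in exponential growth. Test compound came from a 10 mM DMSO stock. Growth was measured by sulforhodamine B staining after 96 h of exposure. GI50 was derived by a previously published method and reported as mean ± SD of 3–5 independent experiments.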

[11] = test system: LNCaP human prostate cancer cells; experiment: 96-hour SRB antiproliferative assay; format: cell-based; conditions: read-out: GI50 for growth inhibition (mean±SD)
Method in brief: as §2

[12] = test system: PTEN-null U87MG human glioblastoma cells; experiment: Flow cytometry cell cycle analysis; format: cell-based
[13] = test system: HER2-positive, PIK3CA-mutant BT474 human breast cancer xenografts; experiment: Antitumor activity in human tumor xenograft; format: in vivo, mice; conditions: 40 mg/kg bid × 5 of 7 days
Method in brief: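 BT474 cells (5 × 10⁶) in medium mixed 1:1 with matrigel were implanted into mammary fat pads of female mice. Estradiol pellets (0.025 mg, 90-day release) had been placed s.c. 3 days earlier. Mice were randomized at ~100 mm³ mean tumor volume. Dosing was 40 mg/kg i.p. twice daily for 5 days versus vehicle (10% DMSO, 5% Tween 20, 85% saline). Tumors (calipers) and body weight were measured thrice weekly.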

[14] = test system: PC3 human prostate cancer cells; experiment: 96-hour SRB antiproliferative assay; format: cell-based; conditions: read-out: GI50 for growth inhibition (mean±SD)
Method in brief: as §2

[15] = target: p70S6K (Homo sapiens, UniProt P23443); experiment: Kinase enzyme assay; format: biochemical; conditions: read-out: activity remaining
Method in brief: as §1

CHK2, sequence (O96017 whole entry): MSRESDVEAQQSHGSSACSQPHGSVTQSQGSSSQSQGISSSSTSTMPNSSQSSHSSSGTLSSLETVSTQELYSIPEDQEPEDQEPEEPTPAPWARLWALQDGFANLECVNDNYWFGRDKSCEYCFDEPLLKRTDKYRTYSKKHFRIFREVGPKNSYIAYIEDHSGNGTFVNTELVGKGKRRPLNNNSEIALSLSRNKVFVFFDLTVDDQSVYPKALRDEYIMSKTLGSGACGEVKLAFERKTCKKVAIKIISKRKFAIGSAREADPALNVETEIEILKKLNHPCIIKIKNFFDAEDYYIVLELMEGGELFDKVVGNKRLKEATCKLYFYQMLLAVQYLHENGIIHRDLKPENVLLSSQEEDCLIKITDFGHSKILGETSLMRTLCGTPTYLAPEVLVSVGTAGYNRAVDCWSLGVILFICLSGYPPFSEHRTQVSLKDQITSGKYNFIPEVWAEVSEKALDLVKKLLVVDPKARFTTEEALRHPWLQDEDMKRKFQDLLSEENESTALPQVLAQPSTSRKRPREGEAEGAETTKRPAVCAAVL
Rock-II, sequence (O75116 whole entry): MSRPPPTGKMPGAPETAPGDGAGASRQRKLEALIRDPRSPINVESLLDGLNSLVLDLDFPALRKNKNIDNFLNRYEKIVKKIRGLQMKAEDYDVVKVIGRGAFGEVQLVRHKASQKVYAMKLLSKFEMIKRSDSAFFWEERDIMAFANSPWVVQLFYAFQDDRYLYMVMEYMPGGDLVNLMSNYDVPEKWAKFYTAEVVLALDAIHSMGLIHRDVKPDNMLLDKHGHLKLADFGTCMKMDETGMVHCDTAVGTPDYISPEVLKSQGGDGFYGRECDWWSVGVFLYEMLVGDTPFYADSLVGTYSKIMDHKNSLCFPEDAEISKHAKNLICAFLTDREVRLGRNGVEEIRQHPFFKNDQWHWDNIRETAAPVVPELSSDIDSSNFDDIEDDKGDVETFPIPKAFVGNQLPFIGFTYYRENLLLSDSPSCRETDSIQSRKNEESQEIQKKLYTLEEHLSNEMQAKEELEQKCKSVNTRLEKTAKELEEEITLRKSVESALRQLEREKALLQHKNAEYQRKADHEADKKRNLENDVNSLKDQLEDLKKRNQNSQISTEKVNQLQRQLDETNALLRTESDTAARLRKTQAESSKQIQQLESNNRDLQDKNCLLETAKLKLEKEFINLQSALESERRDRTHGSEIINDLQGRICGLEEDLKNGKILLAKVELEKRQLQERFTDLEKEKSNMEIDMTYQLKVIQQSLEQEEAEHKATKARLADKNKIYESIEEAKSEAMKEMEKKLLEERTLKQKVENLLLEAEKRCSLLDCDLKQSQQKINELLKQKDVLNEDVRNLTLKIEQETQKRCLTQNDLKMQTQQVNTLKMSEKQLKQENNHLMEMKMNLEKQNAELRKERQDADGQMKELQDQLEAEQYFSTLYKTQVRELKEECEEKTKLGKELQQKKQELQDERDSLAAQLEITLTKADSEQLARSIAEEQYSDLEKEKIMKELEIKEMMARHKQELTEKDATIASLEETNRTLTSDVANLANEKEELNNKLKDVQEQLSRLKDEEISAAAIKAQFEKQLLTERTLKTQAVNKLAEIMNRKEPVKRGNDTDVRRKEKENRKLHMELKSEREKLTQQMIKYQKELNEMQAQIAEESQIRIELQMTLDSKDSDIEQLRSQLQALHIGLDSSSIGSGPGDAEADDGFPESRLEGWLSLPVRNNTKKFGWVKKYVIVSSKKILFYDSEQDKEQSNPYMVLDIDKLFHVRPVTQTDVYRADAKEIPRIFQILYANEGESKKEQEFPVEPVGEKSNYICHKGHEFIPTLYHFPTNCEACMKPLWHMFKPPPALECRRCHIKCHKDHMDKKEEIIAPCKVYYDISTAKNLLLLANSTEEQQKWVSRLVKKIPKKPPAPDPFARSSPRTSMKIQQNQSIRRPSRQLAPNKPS
p70S6K, sequence (P23443 whole entry): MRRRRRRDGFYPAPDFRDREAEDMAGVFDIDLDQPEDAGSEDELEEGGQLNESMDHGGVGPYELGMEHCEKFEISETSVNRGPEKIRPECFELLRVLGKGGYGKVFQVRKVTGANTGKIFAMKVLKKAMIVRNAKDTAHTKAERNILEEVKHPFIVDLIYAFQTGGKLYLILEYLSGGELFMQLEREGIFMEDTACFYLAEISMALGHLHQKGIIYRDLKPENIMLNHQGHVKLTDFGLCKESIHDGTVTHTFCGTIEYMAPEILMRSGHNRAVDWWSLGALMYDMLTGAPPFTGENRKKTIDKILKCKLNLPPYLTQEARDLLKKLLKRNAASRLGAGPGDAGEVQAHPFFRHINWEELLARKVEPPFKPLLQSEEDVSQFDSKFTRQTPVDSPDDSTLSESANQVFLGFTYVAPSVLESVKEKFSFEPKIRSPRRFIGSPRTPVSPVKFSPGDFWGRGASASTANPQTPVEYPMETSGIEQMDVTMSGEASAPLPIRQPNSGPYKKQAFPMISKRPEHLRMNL

remaining activity at 10 µM [1]: < 25%
remaining activity at 10 µM [4]: < 25%
cross-reactivity with 47 other kinases [5]: minimal cross-reactivity
weight loss [6]: no weight loss
remaining activity at 10 µM [8]: < 25%
peak tumor concentration ([9]; 25 mg/kg i.p., HCT116 human colon tumor xenograft): 8 µM
AUC0-∞ tumor ([9]; 25 mg/kg i.p., HCT116 tumor xenograft): 25.8 µMh
administered dose recovered unaltered in urine ([9]; 25 mg/kg i.p., after 24 hours (data not shown)): 0.23%
AUC0-∞ plasma ([9]; 25 mg/kg i.p., mice): 1.3 µMh
AUC0-∞ plasma ([9]; 25 mg/kg i.v., mice): 4.6 µMh
peak concentration in plasma ([9]; 25 mg/kg i.v., mice): 6.4 µM
peak plasma concentration ([9]; 25 mg/kg p.o., mice): 0.43 µM
GI50 [10]: 6300 nM
GI50 [11]: 350 nM
GI50 [14]: 1900 nM
remaining activity at 10 µM [15]: < 25%
Compound: NC1(Cc2ccc(Cl)cc2)CCN(c2ncnc3[nH]ccc23)CC1 [CCT128930, 4-(4-chlorobenzyl)-1-(7H-pyrrolo[2,3-d]pyrimidin-4-yl)piperidin-4-amine]
cyclin D1 over time ([2]; 18.9 μM): decreased after 8 hours
pSer473 AKT over time ([2]; 18.9 μM (3× GI50), after 30 minutes, sustained for 48 hours): increase in phosphorylation
pThr32 FOXO3a phosphorylation ([2]; 18.9 μM, after one hour exposure): marked decrease
pSer235/236 S6RP signal over time ([2]; 18.9 μM, decrease at 30 minutes): complete loss after 2 hours
pSer240/244 S6RP signal over time ([2]; 18.9 μM, decreased from 4 hours): abolished after 8 hours
pSer9 GSK3β phosphorylation over time ([2]; 18.9 μM, from 30 minutes, sustained at least 24 hours, recovery at 48 hours): rapid and profound loss
pThr246 PRAS40 over time ([2]; 18.9 μM, from 30 minutes, sustained throughout 48 hours): marked loss in phosphorylation
CDK inhibitor p27 over time ([2]; 18.9 μM, from 2 hours): induction
exposure sufficient to markedly inhibit phosphorylation of GSK3β, S6RP, FOXO1 and PRAS40 ([2]; 1 hour): 5 to 10 µM
concentration decreasing cyclin D1 expression ([2]; 1 h treatment): ≥ 40 µM
concentration inhibiting direct substrates of AKT (Ser9 GSK3β, pThr246 PRAS40 and pT24 FOXO1/p32 FOXO3a) ([2]; 1 h treatment): ≥ 5 μM
concentration inhibiting downstream target pSer235/236 S6RP ([2]; 1 h treatment): ≥ 10 μM
effect on pSer240/244 S6RP ([2]; 1 h treatment, increasing concentrations): minimal effects
concentration up to which AKT phosphorylation at serine 473 is induced ([2]; 1 h treatment, decrease at higher concentrations): up to 20 μM
apoptosis as measured by PARP cleavage ([2]; after CCT128930 treatment (Supplementary Figure 2)): increase
pSer473 AKT [3]: induction
pSer9 GSK3β ([3]; all four cell lines): Decreased phosphorylation
pSer240/244 S6RP ([3]; all four cell lines): decreased
phosphorylation of Ser9 GSK3β ([7]; 2 and 6 hours (P<0.001 and P<0.01)): significant decreases
phosphorylation of Ser235/236 S6RP ([7]; 2 and 6 hours (P<0.05 and P<0.01)): significant decreases
phosphorylation of Thr246 PRAS40 ([7]; 2 and 6 hours (P<0.05 and P<0.05)): significant decreases
Ser473 phosphorylation on AKT ([7]; 2 and 6 hours after last dose (P<0.001 and P<0.01)): significant increase
G2/M cells ([12]; 1 × GI50, 24 hours, DMSO control 16.7%): 18.9%
S phase cells ([12]; 1 × GI50, 24 hours, DMSO control 32.3%): 13.2%
G0/G1 phase cells ([12]; 1 × GI50, 24 hours, DMSO control 46.4%): 63.2%
G2/M phase cells ([12]; 3 × GI50 (18.9µM), 24 hours, DMSO control 17.8%): 30.5%
S phase cells ([12]; 3 × GI50 (18.9µM), 24 hours, DMSO control 36.6%): 2.0%
G0/G1 phase cells ([12]; 3 × GI50 (18.9µM), 24 hours, DMSO control 43.6%): 64.8%
antitumor effect [13]: complete growth arrest
body weight nadir, % of the initial body weight ([13]; day 15 of treatment): 94.8%

— article PMC4944842 (Molecular cancer therapeutics, 2010)
